Data published in ChEMBL document CHEMBL5325390, “1,2,4-Triazole-3-thione analogues with an arylakyl group at position 4 as metallo-β-lactamase inhibitors” (Bioorg Med Chem, 2022).
pKi: −log10 of the molar value. Activity calls are given as the source filed them. The calls are words filed in the database; no cut-off is given here.

Tests used:
Beta-lactamase VIM-1 = Beta-lactamase VIM-1 (Bacteria, UniProt Q8GDC1); test: Binding affinity to VIM-1 (unknown origin) expressed in Escherichia coli BL21(DE3) assessed as inhibition constant by measuring rate of substrate hydrolysis by UV-Vis spectrophotometric analysis
Procedure, shortened: (§1)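 Purified MBL (1–70 nM) with 150 µM imipenem or meropenem as reporter substrate, 50 mM HEPES pH 7.5, 30 °C. Hydrolysis followed by absorbance at 300 nm without and with inhibitor (0.5 µM–1 mM). Ki from the slope of v0/vi vs [I] under a competitive model, or from Dixon plots varying inhibitor and substrate. […] Triplicate, mean ± SD.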

[1] = Binding affinity to VIM-2 (unknown origin) expressed in Escherichia coli BL21(DE3) assessed as inhibition constant by measuring rate of substrate hydrolysis by UV-Vis spectrophotometric analysis; procedure, shortened: as §1
[2] = Binding affinity to VIM-4 (unknown origin) expressed in Escherichia coli BL21(DE3) assessed as inhibition constant by measuring rate of substrate hydrolysis by UV-Vis spectrophotometric analysis; procedure, shortened: as §1
[3] = molecular target: Metallo-beta-lactamase type 2 (Bacteria) (UniProt C7C422); test: Inhibition of NDM1 (unknown origin) expressed in Escherichia coli BL21(DE3) assessed as substrate hydrolysis at 100 uM by UV-Vis spectrophotometric analysis relative to control
Procedure, shortened: (§2)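 Single-point screen at 100 or 200 µM inhibitor against purified MBL (1–70 nM) with 150 µM imipenem or meropenem reporter substrate, 50 mM HEPES pH 7.5, 30 °C. Initial hydrolysis rate read by absorbance at 300 nm and compared with the uninhibited reaction. Triplicate.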

Klebsiella pneumoniae [4] = test: Antimicrobial synergistic activity against blaVIM-1-producing multidrug-resistant Klebsiella pneumoniae 7023 clinical isolate assessed as meropenem MIC at 32 ug/ml by CLSI based broth microdilution method (reference value: 16 ug/ml); assay type: functional; conditions: dose 32 µg/ml
Klebsiella pneumoniae [5] = test: Antimicrobial synergistic activity against blaVIM-4-producing multidrug-resistant Klebsiella pneumoniae VA416/02 clinical isolate assessed as meropenem MIC at 32 ug/ml by CLSI based broth microdilution method (reference value: 16 ug/ml); assay type: functional; conditions: dose 32 µg/ml
Escherichia coli = test: Synergistic antimicrobial activity against blaNDM-1-producing multidrug-resistant Escherichia coli SI-004M clinical isolate assessed as meropenem MIC at 32 ug/ml by CLSI based microdilution method (reference value: 64 ug/ml); assay type: functional; conditions: dose 32 µg/ml
[6] = system: metallo-β-lactamase L1 (Stenotrophomonas maltophilia); test: Inhibition of L1 (unknown origin) expressed in Escherichia coli BL21(DE3) assessed as substrate hydrolysis at 100 uM by UV-Vis spectrophotometric analysis relative to control
[7] = system: metallo-β-lactamase IMP-1 (Pseudomonas aeruginosa); test: Inhibition of IMP1 (unknown origin) expressed in Escherichia coli BL21(DE3) assessed as substrate hydrolysis at 100 uM by UV-Vis spectrophotometric analysis relative to control
[8] = molecular target: Beta-lactamase VIM-1 (Bacteria) (UniProt Q8GDC1); test: Inhibition of VIM-1 (unknown origin) expressed in Escherichia coli BL21(DE3) assessed as substrate hydrolysis at 100 uM by UV-Vis spectrophotometric analysis relative to control; procedure, shortened: as §2
[9] = system: metallo-β-lactamase VIM-2 (Pseudomonas aeruginosa); test: Inhibition of VIM-2 (unknown origin) expressed in Escherichia coli BL21(DE3) assessed as substrate hydrolysis at 100 uM by UV-Vis spectrophotometric analysis relative to control
[10] = system: metallo-β-lactamase VIM-4 (Pseudomonas aeruginosa); test: Inhibition of VIM-4 (unknown origin) expressed in Escherichia coli BL21(DE3) assessed as substrate hydrolysis at 100 uM by UV-Vis spectrophotometric analysis relative to control
[11] = molecular target: Metallo-beta-lactamase type 2 (Bacteria) (UniProt C7C422); test: Inhibition of NDM1 (unknown origin) expressed in Escherichia coli BL21(DE3) assessed as substrate hydrolysis at 200 uM by UV-Vis spectrophotometric analysis relative to control; procedure, shortened: as §2
[12] = system: metallo-β-lactamase IMP-1 (Pseudomonas aeruginosa); test: Inhibition of IMP1 (unknown origin) expressed in Escherichia coli BL21(DE3) assessed as substrate hydrolysis at 200 uM by UV-Vis spectrophotometric analysis relative to control
[13] = system: metallo-β-lactamase VIM-2 (Pseudomonas aeruginosa); test: Inhibition of VIM-2 (unknown origin) expressed in Escherichia coli BL21(DE3) assessed as substrate hydrolysis at 200 uM by UV-Vis spectrophotometric analysis relative to control
[14] = system: metallo-β-lactamase VIM-4 (Pseudomonas aeruginosa); test: Inhibition of VIM-4 (unknown origin) expressed in Escherichia coli BL21(DE3) assessed as substrate hydrolysis at 200 uM by UV-Vis spectrophotometric analysis relative to control
[15] = molecular target: Metallo-beta-lactamase type 2 (Bacteria, UniProt C7C422); test: Binding affinity to NDM1 (unknown origin) expressed in Escherichia coli BL21(DE3) assessed as inhibition constant by measuring rate of substrate hydrolysis by UV-Vis spectrophotometric analysis; conditions: read-out: Ki; procedure, shortened: as §1
[16] = molecular target: Beta-lactamase VIM-1 (Bacteria) (UniProt Q8GDC1); test: Inhibition of VIM-1 (unknown origin) expressed in Escherichia coli BL21(DE3) assessed as substrate hydrolysis at 200 uM by UV-Vis spectrophotometric analysis relative to control; procedure, shortened: as §2
[17] = Binding affinity to IMP1 (unknown origin) expressed in Escherichia coli BL21(DE3) assessed as inhibition constant by measuring rate of substrate hydrolysis by UV-Vis spectrophotometric analysis; conditions: read-out: Ki; procedure, shortened: as §1
[18] = molecular target: T1, Angiotensin-converting enzyme (Oryctolagus cuniculus) (UniProt P12822); test: Inhibition of rabbit lung angiotensin-converting enzyme at 100 uM using Abz-Gly-Phe-(NO2)-Pro as substrate by fluorescence based microplate reader analysis relative to control; assay type: tissue-based
T1 sequence (whole entry): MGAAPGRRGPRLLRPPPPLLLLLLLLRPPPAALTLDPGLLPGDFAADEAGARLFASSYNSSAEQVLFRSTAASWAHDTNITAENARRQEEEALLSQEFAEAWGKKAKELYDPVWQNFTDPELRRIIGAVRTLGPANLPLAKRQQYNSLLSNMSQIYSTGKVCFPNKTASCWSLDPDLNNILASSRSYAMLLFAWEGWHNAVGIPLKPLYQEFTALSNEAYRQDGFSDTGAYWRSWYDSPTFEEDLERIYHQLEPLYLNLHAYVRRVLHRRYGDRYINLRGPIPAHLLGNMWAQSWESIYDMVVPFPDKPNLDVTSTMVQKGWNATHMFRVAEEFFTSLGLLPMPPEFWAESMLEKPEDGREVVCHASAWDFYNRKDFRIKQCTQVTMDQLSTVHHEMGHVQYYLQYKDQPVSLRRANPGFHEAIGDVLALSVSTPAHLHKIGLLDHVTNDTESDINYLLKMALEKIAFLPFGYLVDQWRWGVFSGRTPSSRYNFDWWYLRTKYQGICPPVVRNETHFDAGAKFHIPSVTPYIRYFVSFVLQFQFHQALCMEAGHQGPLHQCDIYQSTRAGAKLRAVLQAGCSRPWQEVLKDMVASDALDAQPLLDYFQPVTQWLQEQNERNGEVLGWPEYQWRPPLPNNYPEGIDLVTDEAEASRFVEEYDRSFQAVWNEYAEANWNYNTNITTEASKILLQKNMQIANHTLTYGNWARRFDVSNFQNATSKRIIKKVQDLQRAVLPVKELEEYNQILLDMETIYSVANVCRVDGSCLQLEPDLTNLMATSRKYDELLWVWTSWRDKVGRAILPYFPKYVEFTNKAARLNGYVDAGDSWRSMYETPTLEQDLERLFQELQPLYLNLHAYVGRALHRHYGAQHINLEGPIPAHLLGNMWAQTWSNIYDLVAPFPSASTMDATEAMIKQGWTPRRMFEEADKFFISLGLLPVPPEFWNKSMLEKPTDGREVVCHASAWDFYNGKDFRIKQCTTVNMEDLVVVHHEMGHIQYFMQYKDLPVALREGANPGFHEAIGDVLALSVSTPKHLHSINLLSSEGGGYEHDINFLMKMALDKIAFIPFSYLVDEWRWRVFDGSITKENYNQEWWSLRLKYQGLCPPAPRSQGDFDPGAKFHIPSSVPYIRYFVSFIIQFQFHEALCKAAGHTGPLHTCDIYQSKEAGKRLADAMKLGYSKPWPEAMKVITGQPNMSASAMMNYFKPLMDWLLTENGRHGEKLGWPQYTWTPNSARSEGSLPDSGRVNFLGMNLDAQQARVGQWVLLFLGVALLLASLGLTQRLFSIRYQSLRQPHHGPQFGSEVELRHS
Procedure, shortened: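 Rabbit lung ACE, 1.5 mU per well, in 150 mM Tris, 750 mM NaCl, pH 8.3, with Abz-Gly-Phe(NO2)-Pro substrate. Blank-corrected fluorescence of released Abz-Gly-OH (ex 316, em 413 nm) followed up to 90 min. Test compounds at 100 µM; captopril control at 100 nM. Inhibition % = 100 − (vi/v0 × 100).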

Sequence of Metallo-beta-lactamase type 2 (Bacteria) (C7C422 whole entry): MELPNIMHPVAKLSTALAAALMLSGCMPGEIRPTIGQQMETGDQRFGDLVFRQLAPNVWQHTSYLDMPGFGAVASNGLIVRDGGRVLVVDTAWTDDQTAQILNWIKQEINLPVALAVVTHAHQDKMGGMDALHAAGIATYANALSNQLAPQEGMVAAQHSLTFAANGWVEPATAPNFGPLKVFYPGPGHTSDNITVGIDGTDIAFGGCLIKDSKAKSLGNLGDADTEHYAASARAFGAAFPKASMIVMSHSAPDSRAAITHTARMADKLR
Sequence of Metallo-beta-lactamase type 2 (C7C422 whole entry): as above

SMILES | inhibition [3] [%] | inhibition [7] [%] | inhibition [8] [%] | inhibition [9] [%] | inhibition [10] [%] | inhibition [11] [%] | inhibition [12] [%] | inhibition [13] [%] | inhibition [14] [%] | pKi [15] | inhibition [16] [%] | pKi (Beta-lactamase VIM-1) | pKi [1] | pKi [2] | MIC (Klebsiella pneumoniae [4]) [µg/mL] | MIC (Klebsiella pneumoniae [5]) [µg/mL] | MIC (Escherichia coli) [µg/mL] | inhibition [6] [%] | pKi [17] | inhibition [18]
O=C(O)c1ccc(Cn2c(-c3ccccc3)n[nH]c2=S)cc1 | < 30 | < 30 |  |  |  |  |  |  |  |  |  | 5.44 | 5.57 | 5.96 | 4 | 2 | 64 | 45 |  | 
S=c1[nH]nc(Cc2ccccc2)n1Cc1ccccc1 | < 30 | 57 |  | < 30 | < 30 |  |  |  |  |  |  | 4.64 |  |  |  |  |  | 40 |  | 
S=c1[nH]nc(-c2ccccc2)n1CCc1ccc(OCc2ccccc2)cc1 | < 30 |  | 34 |  | < 30 | < 50 |  |  | < 50 |  |  |  | 4.72 |  |  |  |  |  | 5.28 | 
Cc1ccccc1-c1n[nH]c(=S)n1CCc1ccc(OCc2ccccc2)cc1 | < 30 | < 30 | 47 | < 30 | < 30 | < 50 | < 50 | < 50 | < 50 |  |  |  |  |  |  |  |  |  |  | 
Sc1nnc(-c2ccccc2)n1Cc1ccccc1 | < 30 |  |  |  |  |  |  |  |  |  |  | 6.14 |  | 5.82 | 4 | 4 |  |  | 5.10 | inactive
S=c1[nH]nc(-c2ccccc2)n1CCCCc1ccccc1 | 55 | < 30 |  |  |  |  |  |  |  |  |  | 5.92 | 6.64 | 6.37 | 2 | 4 | 64 | 50 |  | 
COc1ccc(O)c(-c2n[nH]c(=S)n2Cc2ccccc2)c1 | < 30 | < 30 |  |  |  |  |  |  |  |  |  | 6.23 | 5.40 | 5.74 | 2 | 2 | 32 | 40 |  | 
COc1ccc(O)c(-c2n[nH]c(=S)n2CC2OC(=O)c3ccccc32)c1 (centres undefined) | 68 | 47 |  |  |  |  |  |  |  |  |  | 5.92 | 5.48 | 6.05 | 2 | 2 | 64 |  |  | inactive
O=C(O)c1cccc(Cn2c(-c3ccccc3)n[nH]c2=S)c1 | < 30 | < 30 |  |  |  |  |  |  |  |  |  | 5.85 | 5.74 | 6.40 | 2 | 2 | 32 |  |  | inactive

The next lines start with results.

inhibition [3] [%] | inhibition [7] [%] | inhibition [8] [%] | inhibition [9] [%] | inhibition [10] [%] | inhibition [11] [%] | inhibition [12] [%] | inhibition [13] [%] | inhibition [14] [%] | pKi [15] | inhibition [16] [%] | SMILES | pKi (Beta-lactamase VIM-1) | pKi [1] | pKi [2] | MIC (Klebsiella pneumoniae [4]) [µg/mL] | MIC (Klebsiella pneumoniae [5]) [µg/mL] | MIC (Escherichia coli) [µg/mL] | inhibition [6] [%] | pKi [17] | inhibition [18]
< 30 | < 30 | < 30 | 50 | < 30 |  |  |  |  |  |  | O=C(O)Cc1ccccc1Cn1c(-c2ccccc2)n[nH]c1=S |  |  |  |  |  |  | < 30 |  | 
< 30 | < 30 | 50 |  |  | < 50 | < 50 | 50 | 50 |  |  | S=c1[nH]nc(-c2ccccc2)n1CCc1c[nH]c2ccccc12 |  |  |  |  |  |  |  |  | 
< 30 | 63 | 30 | < 30 | < 30 |  |  |  |  |  |  | S=c1[nH]nc(Cc2ccccc2)n1CCCc1ccccc1 |  |  |  |  |  |  | 32 |  | 
< 30 | 54 | 30 | < 30 | 34 | < 50 |  | < 50 |  |  |  | O=C1OC(Cn2c(-c3ccccc3-c3ccccc3)n[nH]c2=S)c2ccccc21 (centres undefined) |  |  |  |  |  |  |  |  | 
 |  |  | 30 | < 30 |  |  |  | < 50 | 4.81 |  | S=c1[nH]nc(-c2ccccc2)n1[C@@H]1C[C@H]1c1ccccc1 | 5.51 |  |  |  |  |  |  |  | 
< 30 | 30 | < 30 | < 30 | < 30 | < 50 |  | < 50 | < 50 |  | < 50 | O=C1OC(Cn2c(Cc3ccc4ccccc4c3)n[nH]c2=S)c2ccccc21 (centres undefined) |  |  |  |  |  |  |  |  | 
< 30 | < 30 | < 30 | < 30 | < 30 | < 50 | < 50 | < 50 | < 50 |  | < 50 | S=c1[nH]nc(Cc2ccc3ccccc3c2)n1-c1ccc(OCc2ccccc2)cc1 |  |  |  |  |  |  |  |  | 
